Assay results from different studies.
Each line is one published result; the experiments were not run side by side. pIC50: −log10 of the molar value.
Effect on: microbial growth

| Compound | organism | test | system | setting | quantity | value |
| --- | --- | --- | --- | --- | --- | --- |
| CCCCCOc1ccc(-c2cc(-c3ccc(C(=O)N[C@H]4C[C@@H](O)[C@@H](O)NC(=O)[C@@H]5[C@@H](O)[C@@H](C)CN5C(=O)[C@H]([C@H](O)CC(N)=O)NC(=O)[C@H]([C@H](O)[C@@H](O)c5ccc(O)c(OS(=O)(=O)O)c5)NC(=O)[C@@H]5C[C@@H](O)CN5C(=O)[C@H]([C@@H](C)O)NC4=O)cc3)no2)cc1 | Nakaseomyces glabratus |  |  |  | MIC50 | 0.06 µg/mL |
| CC1(C)S[C@@H]2[C@H](NC(=O)[C@H](N)c3ccccc3)C(=O)N2[C@H]1C(=O)O | Proteus vulgaris | well diffusion | ATCC13315 | 60000 µg/mL | inhibition zone | 25 mm |
| CCCCCCCCCCCCCCCC(=O)C(F)(F)P(=O)(O)O | Bacillus subtilis |  | ATCC23857 |  | MIC | 200 µg/mL |
| CCOC(=O)c1ccccc1S(=O)(=O)NC(=O)Nc1nc(Cl)cc(OC)n1 | Nakaseomyces glabratus | broth dilution |  | 48 h | MIC50 | 5.6 µM |
| CC(C)C(C)CCCCCCCCCCCc1cc(O)cc(O)c1 (stereo not drawn) | Listeria monocytogenes |  | ATCC19115 |  | pIC50 | 4.47 |
| O=C(CCCCCCCCCCOc1ccccc1)CP(=O)(O)O | Bacillus subtilis |  | ATCC23857 |  | MIC | > 200 µg/mL |
| CC[C@H](C)C[C@H](C)CCCCCCCCC(=O)N[C@H]1C[C@@H](O)[C@@H](NCCN)NC(=O)[C@@H]2[C@@H](O)CCN2C(=O)[C@H]([C@H](O)CCN)NC(=O)[C@H]([C@H](O)[C@@H](O)c2ccc(O)cc2)NC(=O)[C@@H]2C[C@@H](O)CN2C(=O)[C@H]([C@@H](C)O)NC1=O | Nakaseomyces glabratus | broth dilution | MY1381 |  | MIC50 | 0.125 µg/mL |
| CCCSc1ccc2nc(NC(=O)OC)[nH]c2c1 | Cryptococcus neoformans | broth dilution |  | 72 h, clinical isolate | pIC50 | 5.90 |
| C=CCCCCCCCCC(=O)C(F)(F)P(=O)(O)O | Bacillus subtilis |  | ATCC23857 |  | MIC | 200 µg/mL |
| CCCCCCCCCCCCCCCCCCCCc1cc(O)cc(O)c1 | Bacillus subtilis |  |  |  | pIC50 | < 3.70 |
| CCCC[C@H]1CN(c2cccc(OC(F)(F)F)c2)C(=O)CN1Cc1cncn1Cc1ccc(Br)cc1 | Cryptococcus neoformans | broth dilution |  |  | MIC | 3 to 6 µM |
| CCCC(=O)CP(=O)(O)O | Bacillus subtilis |  | ATCC23857 |  | MIC | > 200 µg/mL |
| O=C(NN=Cc1ccc(O)c(Br)c1)c1cccc(Br)c1 | Cryptococcus neoformans | broth dilution |  |  | MIC | 0.3 µg/mL |
| CCCCCCCC/C=C\CCCCCCCCNC(=O)CP(=O)(O)O | Bacillus subtilis |  | ATCC23857 |  | MIC | 200 µg/mL |
| CC(C)CCCCCCCCCCCCCCc1cc(O)cc(O)c1 | Listeria monocytogenes |  | ATCC19115 |  | pIC50 | 4.69 |
